For data set [1], the target named is T1, Bile acid receptor (Homo sapiens) (UniProt Q96RI1).
T1 sequence (whole entry): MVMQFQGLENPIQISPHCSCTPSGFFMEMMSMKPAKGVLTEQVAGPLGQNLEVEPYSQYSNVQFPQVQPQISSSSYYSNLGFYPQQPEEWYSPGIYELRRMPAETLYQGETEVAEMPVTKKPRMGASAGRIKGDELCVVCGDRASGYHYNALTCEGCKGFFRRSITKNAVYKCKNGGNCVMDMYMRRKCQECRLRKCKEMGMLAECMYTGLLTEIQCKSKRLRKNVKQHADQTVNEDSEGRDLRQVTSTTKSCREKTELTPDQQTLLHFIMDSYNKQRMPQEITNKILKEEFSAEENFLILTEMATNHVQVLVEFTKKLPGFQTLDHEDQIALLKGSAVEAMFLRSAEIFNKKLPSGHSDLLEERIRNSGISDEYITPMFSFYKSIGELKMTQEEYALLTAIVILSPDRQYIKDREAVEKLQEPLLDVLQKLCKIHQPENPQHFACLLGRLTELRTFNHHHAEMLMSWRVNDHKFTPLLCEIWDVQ
Kind of data set: Agonist activity at GAL4 DNA binding domain tagged FXR ligand binding domain (unknown origin) expressed in human HepG2 cells assessed as receptor transactivation measured by relative luciferase activity at 1 uM by luciferase reporter gene based mammalian one-hybrid assay relative to untreated control. The data set is classed as cell-based. Put shortly:
(§1)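 HepG2 cells seeded at 1 × 10^5 cells/well in phenol red-free DMEM with 10% charcoal-stripped FBS and penicillin/streptomycin. Next day transfected with pGAL4-FXR LBD (2 µg), pG5-luc (6 µg) and pCMV-β-gal normalizer (1 µg). Treated 48 h at 100 nM–10 µM, DMSO vehicle, 10 µM CDCA reference. Luciferase/β-gal ratio expressed relative to DMSO (=1); at least triplicate.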

In data set [2] the target is T1, Bile acid receptor (Homo sapiens). The experiment in a line: Agonist activity at […] (unknown origin) expressed in human HepG2 cells co-expressing rat CYP7A1 gene promoter assessed as transrepression of CYP7A1 promoter driven luciferase activity relative to untreated control. The data set is classed as cell-based. In a few lines:
(§2)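 Transient transfection of HepG2 cells (1 × 10^5/well; phenol red-free DMEM, 10% charcoal-stripped FBS, pen/strep) with pCMV-FXR (2 µg), rat CYP7A1 promoter reporter prCYP7A1-luc (6 µg) and pCMV-β-gal (1 µg). After 48 h exposure to 100 nM–10 µM, lysate luciferase was normalized to β-gal and expressed relative to DMSO (=1). 10 µM CDCA reference; at least three determinations.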

Data set [3] shares this target. Kind of data set: Agonist activity at […] (unknown origin) expressed in human HepG2 cells co-expressing rat CYP7A1 gene promoter assessed as transrepression of CYP7A1 promoter driven luciferase activity at 10 uM relative to untreated control. It is filed as cell-based. Put shortly: as §2
For data set [4] the target is unchanged. The experiment in a line: Agonist activity at […] (unknown origin) expressed in human HepG2 cells co-expressing human SHP gene promoter assessed as transactivation of SHP promoter driven luciferase activity at 100 nM relative to untreated control. It is filed as cell-based.
The target in data set [5] is T2, Peroxisome proliferator-activated receptor gamma (Homo sapiens) (UniProt P37231).
T2 sequence (whole entry): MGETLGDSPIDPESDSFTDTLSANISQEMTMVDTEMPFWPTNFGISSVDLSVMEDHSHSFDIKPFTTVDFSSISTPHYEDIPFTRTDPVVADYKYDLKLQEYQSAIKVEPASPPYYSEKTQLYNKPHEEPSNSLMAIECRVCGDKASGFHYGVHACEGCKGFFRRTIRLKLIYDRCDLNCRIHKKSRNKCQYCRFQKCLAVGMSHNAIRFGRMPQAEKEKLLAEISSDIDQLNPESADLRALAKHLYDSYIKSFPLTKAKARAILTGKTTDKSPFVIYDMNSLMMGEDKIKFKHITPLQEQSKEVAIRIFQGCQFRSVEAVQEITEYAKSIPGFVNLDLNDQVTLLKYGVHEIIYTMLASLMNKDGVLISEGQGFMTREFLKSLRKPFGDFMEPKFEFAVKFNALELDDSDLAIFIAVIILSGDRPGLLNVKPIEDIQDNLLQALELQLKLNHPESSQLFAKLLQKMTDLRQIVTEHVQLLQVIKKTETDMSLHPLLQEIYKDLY
The experiment in a line: Agonist activity at PPARgamma (unknown origin) by receptor transactivation assay.

The target of data set [6] is T1, Bile acid receptor (Homo sapiens). Kind of data set: Agonist activity at […] (unknown origin) expressed in human HepG2 cells co-expressing human SHP gene promoter assessed as transactivation of SHP promoter driven luciferase activity at 1 uM relative to untreated control. It is filed as cell-based.
A further data set has as its system HepG2. Kind of data set: Toxicity against human HepG2 cells assessed as effect on cell growth at 100 nM to 1 uM. The data set is classed as cell-based. As to conditions: hepg2, 0.1 µM.
The target in data set [7] is T1, Bile acid receptor (Homo sapiens). The experiment in a line: Agonist activity at […] (unknown origin) expressed in human HepG2 cells co-expressing human PLTP gene promoter assessed as transactivation of PLTP promoter driven luciferase activity at 100 nM relative to untreated control. The data set is classed as cell-based. Put shortly: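 HepG2 cells (1 × 10^5 cells/well, phenol red-free DMEM, 10% charcoal-stripped FBS, pen/strep) transfected the next day with wild-type FXR plasmid pCMV-FXR (2 µg), pPLTP-Luc reporter (6 µg) and pCMV-β-gal (1 µg). Dosed 48 h at 100 nM–10 µM. Luciferase normalized to β-gal, expressed relative to DMSO (=1), 10 µM CDCA reference; mean ± SD of ≥3 determinations.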

The target is the same in data set [8]. The experiment in a line: Agonist activity at […] (unknown origin) expressed in human HepG2 cells co-expressing rat CYP7A1 gene promoter assessed as transrepression of CYP7A1 promoter driven luciferase activity at 100 nM relative to untreated control. It is filed as cell-based. In a few lines:
as §2

Data set [9] has the same target. The experiment in a line: Agonist activity at […] (unknown origin) expressed in human HepG2 cells co-expressing rat CYP7A1 gene promoter assessed as transrepression of CYP7A1 promoter driven luciferase activity at 1 uM relative to untreated control. The data set is classed as cell-based. Put shortly: as §2
Data set [10] has the same target. The experiment in a line: Agonist activity at GAL4 DNA binding domain tagged FXR ligand binding domain (unknown origin) expressed in human HepG2 cells assessed as receptor transactivation measured by relative luciferase activity at 100 nM by luciferase reporter gene based mammalian one-hybrid assay relative to untreated control. The data set is classed as cell-based. In a few lines:
as §1

Data set [11] shares this target. Kind of data set: Agonist activity at […] (unknown origin) expressed in human HepG2 cells co-expressing human PLTP gene promoter assessed as transactivation of PLTP promoter driven luciferase activity relative to untreated control. The data set is classed as cell-based.
For data set [12] the target is unchanged. Kind of data set: Agonist activity at […] (unknown origin) expressed in human HepG2 cells co-expressing human SHP gene promoter assessed as transactivation of SHP promoter driven luciferase activity at 100 nM to 10 uM relative to untreated control. The data set is classed as cell-based.

Activity calls are given as the source filed them. No cut-off for these calls is given here.

As for `CO[C@H]1CC2=C(C(=O)C[C@@H](c3ccccc3)O2)[C@H]2CC(=O)O[C@@H]12` [7-O-METHYLCRYPTOCHINONE A], the fold change (FC) was determined as 1.5 in [1] and 3 in data set [6]. The values for the Activity result (in [2]; in the data set with HepG2; in data set [11]) were “Dose-dependent effect”, “Non-toxic” and “Dose-dependent effect”, respectively. Also, the inhibition in data set [3] came to 60%. Moreover, the outcome in [4] was Active. Besides, the result in data set [5], in [7], in data set [8], in data set [9] and in data set [10] was inactive.
On to `CO[C@H]1CC2=C(C(=O)C[C@@H](c3ccccc3)O2)[C@@H]2CC(=O)O[C@H]12` [7-O-METHYLCRYPTOCHINONE B], for which the fold change (FC) in data set [1] came out at 1.5; in [6] it was 3. Besides, the Activity result in data set [2] is “Dose-dependent effect”; with HepG2, “Non-toxic”; in data set [11], “Dose-dependent effect”. Besides, the inhibition in data set [3] was determined as 60%. Besides, the outcome in data set [4] was Active. The result in data set [5], in [7], in data set [8], in data set [9] and in [10] was inactive.
Regarding `O=C1C[C@@H]2C3=C(C[C@H](O)[C@@H]2O1)O[C@H](c1ccccc1)CC3=O` [CRYPTOCHINONE A], the fold change (FC) in [1] was 1.5. The Activity result is “Dose-dependent effect” in [2], “Non-toxic” in the data set on HepG2 and “Dose-dependent effect” in [11]. Further, the inhibition in [3] worked out at 60%. Also, the outcome in data set [12] and in data set [9] was Active. For the same compound, the outcome in data set [5], in data set [7], in data set [8] and in data set [10] was inactive.
Turning to `O=C1C[C@H]2C3=C(C[C@H](O)[C@H]2O1)O[C@H](c1ccccc1)CC3=O` [CRYPTOCHINONE B], the fold change (FC) in data set [1] turned out to be 1.5. Also, the results for the Activity entry (in data set [2]; in the data set on HepG2; in [11]) were “Dose-dependent effect”, “Non-toxic” and “Dose-dependent effect”, respectively. For the same compound, in [3], the inhibition amounted to 60%. Moreover, the result in data set [12] and in data set [9] was Active. The outcome in data set [5], in data set [7], in data set [8] and in [10] was inactive.

The values above are taken from ChEMBL document CHEMBL3352661, “Cryptochinones from Cryptocarya chinensis act as farnesoid X receptor agonists” (Bioorg Med Chem Lett, 2014).
